What was measured:
[1] = target: T1, Glutamate NMDA receptor; Grin1/Grin2c (Rattus norvegicus) (UniProt P35439+Q00961); experiment: Positive allosteric modulation of recombinant rat GluN1/GluN2C receptor expressed in xenopus laevis oocyte assessed as potentiation of glutamate and glycine-induced current response at 10 uM at holding potential -40mV by two electrode voltage clamp method relative to control; settings: for Activity: 30 uM, in the assay text read “at 30 uM” for “at 10 uM”
In short: (§1)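 Two-electrode voltage clamp at -40 mV, 23°C, pH 7.4 Ba²⁺ recording solution, on Xenopus oocytes expressing rat NMDA receptors. Currents were evoked by 100 µM glutamate plus 30 µM glycine, with compound co-applied (DMSO 0.05–0.5% final). […] Each compound used at least 4 oocytes from at least 2 frogs.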

[2] = target: T2, Ionotropic glutamate receptor NMDA 1/2D (Rattus norvegicus) (UniProt P35439+Q62645); experiment: Positive allosteric modulation of recombinant rat GluN1/GluN2D receptor expressed in xenopus laevis oocyte assessed as potentiation of glutamate and glycine-induced current response at 10 uM at holding potential -40mV by two electrode voltage clamp method relative to control; in short: as §1
[3] = target: T2, Ionotropic glutamate receptor NMDA 1/2D (Rattus norvegicus); experiment: Positive allosteric modulation of recombinant rat GluN1/GluN2D receptor expressed in xenopus laevis oocyte assessed as potentiation of glutamate and glycine-induced current response at 30 uM at holding potential -40mV by two electrode voltage clamp method relative to control
In short: (§2)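 Two-electrode voltage clamp at -40 mV, 23°C, pH 7.4 Ba²⁺ recording solution, on Xenopus oocytes expressing rat NMDA receptors. Currents were evoked by 100 µM glutamate plus 30 µM glycine, with compound co-applied (DMSO 0.05–0.5% final). Each compound used at least 4 oocytes from at least 2 frogs.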

[4] = target: T1, Glutamate NMDA receptor; Grin1/Grin2c (Rattus norvegicus); experiment: Positive allosteric modulation of recombinant rat GluN1/GluN2C receptor expressed in xenopus laevis oocyte assessed as compound concentration required to show two fold increase in glutamate and glycine-induced current response at holding potential -40mV by two electrode voltage clamp method
[5] = target: T2, Ionotropic glutamate receptor NMDA 1/2D (Rattus norvegicus); experiment: Positive allosteric modulation of recombinant rat GluN1/GluN2D receptor expressed in xenopus laevis oocyte assessed as compound concentration required to show two fold increase in glutamate and glycine-induced current response at holding potential -40mV by two electrode voltage clamp method
[6] = target: T3, Glutamate NMDA receptor; Grin1/Grin2b (Rattus norvegicus) (UniProt P35439+Q00960); experiment: Positive allosteric modulation of recombinant rat GluN1/GluN2B receptor expressed in xenopus laevis oocyte assessed as potentiation of glutamate-induced current response at 30 uM at holding potential -40mV by two electrode voltage clamp method
[7] = target: T1, Glutamate NMDA receptor; Grin1/Grin2c (Rattus norvegicus); experiment: Positive allosteric modulation of recombinant rat GluN1/GluN2C receptor expressed in xenopus laevis oocyte assessed as potentiation of glutamate and glycine-induced current response at 30 uM at holding potential -40mV by two electrode voltage clamp method relative to control; in short: as §2
[8] = target: Glutamate NMDA receptor; Grin1/Grin2c (Rattus norvegicus, UniProt P35439+Q00961); experiment: Positive allosteric modulation of recombinant rat GluN1/GluN2C receptor expressed in xenopus laevis oocyte assessed as potentiation of glutamate and glycine-induced current response at holding potential -40mV by two electrode voltage clamp method; in short: as §2
[9] = target: Ionotropic glutamate receptor NMDA 1/2D (Rattus norvegicus, UniProt P35439+Q62645); experiment: Positive allosteric modulation of recombinant rat GluN1/GluN2D receptor expressed in xenopus laevis oocyte assessed as potentiation of glutamate and glycine-induced current response at holding potential -40mV by two electrode voltage clamp method; in short: as §2
[10] = target: T3, Glutamate NMDA receptor; Grin1/Grin2b (Rattus norvegicus); experiment: Positive allosteric modulation of recombinant rat GluN1/GluN2B receptor expressed in xenopus laevis oocyte assessed as potentiation of glutamate and glycine-induced current response at 30 uM at holding potential -40mV by two electrode voltage clamp method relative to control; in short: as §1
[11] = target: T3, Glutamate NMDA receptor; Grin1/Grin2b (Rattus norvegicus); experiment: Positive allosteric modulation of recombinant rat GluN1/GluN2B receptor expressed in xenopus laevis oocyte assessed as compound concentration required to show two fold increase in glutamate and glycine-induced current response at holding potential -40mV by two electrode voltage clamp method
[12] = target: Glutamate NMDA receptor; Grin1/Grin2b (Rattus norvegicus, UniProt P35439+Q00960); experiment: Positive allosteric modulation of recombinant rat GluN1/GluN2B receptor expressed in xenopus laevis oocyte assessed as potentiation of glutamate and glycine-induced current response at holding potential -40mV by two electrode voltage clamp method; in short: as §2
[13] = target: T3, Glutamate NMDA receptor; Grin1/Grin2b (Rattus norvegicus); experiment: Positive allosteric modulation of recombinant rat GluN1/GluN2B receptor expressed in xenopus laevis oocyte assessed as potentiation of glutamate and glycine-induced current response at 10 uM at holding potential -40mV by two electrode voltage clamp method relative to control; settings: 30 uM, in the assay text read “at 30 uM” for “at 10 uM”; in short: as §1

| Structure (SMILES) | Activity [1] | Activity [2] | Emax [3] | CD [4] | CD [5] | Activity [6] | Emax [7] | EC50 [8] | EC50 [9] | Emax [10] | CD [11] | EC50 [12] | Emax ([1]; 10 uM) | Emax [13] | Emax [2] | Activity [10] | Activity [3] | Activity [7] |
| --- | --- | --- | --- | --- | --- | --- | --- | --- | --- | --- | --- | --- | --- | --- | --- | --- | --- | --- |
| CCOc1ccc(OCC2c3ccc(OC(C)C)cc3CCN2C(=O)c2ccc(Cl)c(Cl)c2)cc1 (configuration not stated) | 150% | 122% |  |  |  |  |  |  |  |  |  |  |  |  |  |  |  |  |
| CC(C)Oc1ccc(OCC2c3ccc(OC(C)C)cc3CCN2C(=S)c2cccc(Cl)c2)cc1 (configuration not stated) |  |  | 152% |  |  |  | 141% | 480 nM | 410 nM | 209% | 4 µM | 550 nM |  |  |  |  |  |  |
| CC(C)Oc1ccc(OCC2c3ccc(OC(C)C)cc3CCN2C(=S)c2cccc(F)c2)cc1 (configuration not stated) |  |  | 154% |  |  |  | 158% | 700 nM | 1200 nM | 203% | 9 µM | 670 nM |  |  |  |  |  |  |
| CCOc1ccc(OCC2c3ccc(OC(C)C)cc3CCN2C(=O)c2ccc(F)c(F)c2)cc1 (configuration not stated) |  |  | 137% |  |  |  | 150% | 1800 nM | 2900 nM | 173% |  | 3700 nM |  |  |  | 172% | 133% | 145% |
| CCOc1ccc(OCC2c3ccc(OC(C)C)cc3CCN2C(=S)c2cccc(Cl)c2)cc1 (configuration not stated) |  |  | 192% | 7.6 µM |  |  | 278% | 5000 nM | 1600 nM | 172% |  | 400 nM |  |  |  |  |  |  |
| CCOc1ccc(OCC2c3ccc(OC(C)C)cc3CCN2C(=S)c2cccc(F)c2)cc1 (configuration not stated) |  |  | 159% |  |  |  | 170% | 1400 nM | 1200 nM | 184% |  | 550 nM |  |  |  |  |  |  |
| COc1ccc(OC[C@@H]2c3ccc(OC(C)C)cc3CCN2C(=O)c2cccc(Cl)c2)cc1 |  |  | 267% | 3.5 µM | 4.4 µM |  | 277% |  | 3800 nM | 276% | 3.5 µM |  |  |  |  |  |  |  |
| CC(C)Oc1ccc2c(c1)CCN(C(=O)c1cccc(Cl)c1)C2COc1ccc(OC(F)(F)F)cc1 (configuration not stated) |  |  | 152% |  |  |  | 192% | 1500 nM | 1700 nM | 130% |  | 1400 nM |  |  |  | 130% | 150% | 189% |

Other lines, results leading:

| Activity [1] | Activity [2] | Emax [3] | CD [4] | CD [5] | Activity [6] | Emax [7] | EC50 [8] | EC50 [9] | Emax [10] | CD [11] | EC50 [12] | Emax ([1]; 10 uM) | Emax [13] | Emax [2] | Activity [10] | Activity [3] | Activity [7] | Structure (SMILES) |
| --- | --- | --- | --- | --- | --- | --- | --- | --- | --- | --- | --- | --- | --- | --- | --- | --- | --- | --- |
|  |  | 297% | 1.3 µM | 1 µM | 101% | 252% |  |  |  |  |  |  |  |  |  |  |  | COc1ccc(OC[C@H]2c3ccc(OC(C)C)cc3CCN2C(=O)c2cccc(Cl)c2)cc1 |
|  |  | 250% | 3.8 µM | 4.9 µM | 105% | 253% | 1700 nM | 2000 nM |  |  |  |  |  |  |  |  |  | COc1ccc(OC[C@H]2c3ccc(OC(C)C)cc3CCN2C(=S)c2cccc(Cl)c2)cc1 |
| 270% | 312% |  |  |  |  |  | 1800 nM | 2600 nM |  |  | 3900 nM | 286% | 204% | 338% |  |  |  | COc1ccc(OCC2c3ccc(OC(C)C)cc3CCN2C(=O)c2cccc(Br)c2)cc1 (configuration not stated) |
|  |  | 464% |  |  |  | 313% | 2300 nM | 4000 nM | 221% |  | 4900 nM |  |  |  | 213% | 418% | 289% | COc1ccc(OCC2c3ccc(N4CCCCC4)cc3CCN2C(=O)c2cccc(Cl)c2)cc1 (configuration not stated) |
|  |  | 293% | 0.5 µM | 0.5 µM |  | 307% | 480 nM | 480 nM | 214% | 1.5 µM | 320 nM |  |  |  |  |  |  | COc1ccc(OC[C@@H]2c3ccc(OC(C)C)cc3CCN2C(=S)c2cccc(Cl)c2)cc1 |

From ChEMBL document CHEMBL4011622, “The Structure-Activity Relationship of a Tetrahydroisoquinoline Class of N-Methyl-d-Aspartate Receptor Modulators that Potentiates GluN2B-Containing N-Methyl-d-Aspartate Receptors” (J Med Chem, 2017)
